Active and inactive are the calls of the source. No cut-off for these calls is given here.
Tests used:
[1] = system: Trypanosoma brucei; assay: Antitrypanosomal activity against Trypanosoma brucei Lister 427 bloodstream form assessed as parasite growth inhibition at 50 uM after 72 hrs by SYBR Green assay relative to control; format: functional; details: for inhibition of growth at 50 µM: Lister 427, 72 h, read-out: GI
[2] = Cytotoxicity against human 786-O cells assessed as inhibition of mitochondrial viability at 10 uM after 6 hrs by CMXRos staining based assay relative to control; format: cell-based, 786-0; details: read-out: INH
Method in brief: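 Mitochondrial toxicity monitored by MitoTracker Red CMXRos uptake and high-content imaging; compound at 10 μM, triplicate.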

[3] = system: Leishmania infantum; assay: Antileishmanial activity against Leishmania infantum amastigote form assessed as parasite growth inhibition at 50 uM after 72 hrs by steady-Glo reagent based assay relative to control; format: functional; details: for inhibition of growth at 50 µM: read-out: GI
Method in brief: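 Intramacrophage L. infantum amastigotes in THP-1-derived macrophages, tested at 50 μM or in dose-response. Plates held 72 h at 37 °C, 5% CO2. Medium was replaced by PBS, macrophages lysed, and parasites read by Steady-Glo luminescence. High-content imaging gave host cell number, infection ratio (infected/total cells) and parasites per infected cell. Values are means of at least two independent experiments.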

[4] = molecular target: CYP2C9 (Homo sapiens, UniProt P11712); assay: Inhibition of human microsomal CYP2C9 expressed in baculovirus infected BTI-TN-5B1-4 cells at 10 uM incubated for 30 mins by luciferase assay relative to control; format: ADME
Method in brief: (§1)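 CYP1A2, 2C9, 2C19, 2D6 and 3A4 in microsomes from baculovirus-infected insect cells, each with a P450-Glo luminogenic substrate. Inhibition read as loss of light; single-point at 10 μM, triplicate.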

[5] = Cytotoxicity against human THP1 cells assessed as viable cells at 100 uM after 72 hrs by MTT assay relative to control; format: cell-based, THP-1; details: read-out: Activity
Method in brief: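 THP-1-derived macrophages exposed to compounds for 72 h, tested at 100 μM or in dose-response; viability read by MTT colorimetric assay.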

[6] = molecular target: T1, Pteridine reductase 1 (Leishmania major) (UniProt Q01782); assay: Inhibition of Leishmania major PTR1 at 50 uM using H2B as substrate in presence of NADPH by photometric analysis relative to control
T1 sequence (whole entry): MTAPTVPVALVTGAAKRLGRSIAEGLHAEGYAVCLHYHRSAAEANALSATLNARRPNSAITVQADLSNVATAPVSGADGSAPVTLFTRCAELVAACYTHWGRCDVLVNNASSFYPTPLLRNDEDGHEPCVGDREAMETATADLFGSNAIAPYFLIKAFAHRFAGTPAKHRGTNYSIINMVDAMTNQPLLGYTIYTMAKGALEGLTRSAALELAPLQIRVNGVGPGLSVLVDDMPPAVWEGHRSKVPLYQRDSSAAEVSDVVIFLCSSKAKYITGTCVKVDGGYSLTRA

[7] = Cytotoxicity against human U2OS cells assessed as viable cells at 50 uM after 72 hrs by MTT assay relative to control; format: cell-based; details: read-out: Activity
[8] = system: Trypanosoma brucei; assay: Potentiation of methotrexate-induced antitrypanosomal activity against Trypanosoma brucei Lister 427 bloodstream form at 10 uM after 72 hrs by resazurin dye-based assay relative to control; format: functional
[9] = molecular target: T2, Pteridine reductase, putative (Trypanosoma brucei) (UniProt Q581W1); assay: Inhibition of Trypanosoma brucei PTR1 at 50 uM using H2B as substrate in presence of NADPH by photometric analysis relative to control
T2 sequence (whole entry): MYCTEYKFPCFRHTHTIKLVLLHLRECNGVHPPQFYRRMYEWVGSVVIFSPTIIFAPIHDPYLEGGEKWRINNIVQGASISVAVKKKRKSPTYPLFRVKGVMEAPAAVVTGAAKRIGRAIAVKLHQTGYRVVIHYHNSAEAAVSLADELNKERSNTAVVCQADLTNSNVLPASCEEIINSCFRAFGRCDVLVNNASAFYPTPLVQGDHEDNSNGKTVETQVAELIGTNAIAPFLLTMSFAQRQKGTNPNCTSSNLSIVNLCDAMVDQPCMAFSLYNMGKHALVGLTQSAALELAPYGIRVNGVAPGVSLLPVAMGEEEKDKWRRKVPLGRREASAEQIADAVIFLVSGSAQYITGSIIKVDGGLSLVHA

[10] = molecular target: hERG (KCNH2) (Homo sapiens, UniProt Q12809); assay: Inhibition of human ERG at 10 uM incubated for 2 hrs by fluorescence polarisation assay relative to control
[11] = molecular target: CYP2D6 (Homo sapiens, UniProt P10635); assay: Inhibition of human microsomal CYP2D6 expressed in baculovirus infected BTI-TN-5B1-4 cells at 10 uM incubated for 30 mins by luciferase assay relative to control; format: ADME; method in brief: as §1
[12] = molecular target: CYP3A4 (Homo sapiens, UniProt P08684); assay: Inhibition of human microsomal CYP3A4 expressed in baculovirus infected BTI-TN-5B1-4 cells at 10 uM incubated for 30 mins by luciferase assay relative to control; format: ADME; method in brief: as §1
[13] = system: Trypanosoma brucei; assay: Antitrypanosomal activity against Trypanosoma brucei Lister 427 bloodstream form at 10 uM after 72 hrs by resazurin dye-based assay relative to control; format: functional
[14] = system: Trypanosoma cruzi; assay: Antitrypanosomal activity against Trypanosoma cruzi amastigote form infected in human U2OS cells assessed as parasite growth inhibition at 50 uM after 72 hrs relative to control; format: functional; details: for inhibition of growth at 50 µM: read-out: GI
Method in brief: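 U2OS monolayers grown for 24 h, then infected with tissue-derived trypomastigotes of T. cruzi Y strain. Compounds were added 24 h after infection at 50 μM (single-point) or in dose-response, with 72 h exposure. Plates were fixed, stained and analysed by high-content imaging; activity was normalized to infected and non-infected controls. Means of at least two experiments; benznidazole as reference.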

[15] = Cytotoxicity against human WI38 cells assessed as growth inhibition at 10 uM after 48 hrs by CellTiter-Glo assay relative to control; values are per cent of control; details: WI38 cells
[16] = system: Trypanosoma brucei; assay: Potentiation of methotrexate-induced antitrypanosomal activity against Trypanosoma brucei Lister 427 bloodstream form at 10 uM after 72 hrs by resazurin dye-based assay; format: functional
[17] = Cytotoxicity against human A549 cells assessed as growth inhibition at 10 uM after 48 hrs by CellTiter-Glo assay relative to control; values are per cent of control; details: A549 cells
[18] = molecular target: CYP2C19 (Homo sapiens, UniProt P33261); assay: Inhibition of human microsomal CYP2C19 expressed in baculovirus infected BTI-TN-5B1-4 cells at 10 uM incubated for 30 mins by luciferase assay relative to control; format: ADME; method in brief: as §1
[19] = molecular target: T3, CYP1A2 (Homo sapiens, UniProt P05177); assay: Inhibition of human microsomal CYP1A2 expressed in baculovirus infected BTI-TN-5B1-4 cells at 10 uM incubated for 30 mins by luciferase assay relative to control; format: ADME; method in brief: as §1
T3 sequence (P05177 whole entry): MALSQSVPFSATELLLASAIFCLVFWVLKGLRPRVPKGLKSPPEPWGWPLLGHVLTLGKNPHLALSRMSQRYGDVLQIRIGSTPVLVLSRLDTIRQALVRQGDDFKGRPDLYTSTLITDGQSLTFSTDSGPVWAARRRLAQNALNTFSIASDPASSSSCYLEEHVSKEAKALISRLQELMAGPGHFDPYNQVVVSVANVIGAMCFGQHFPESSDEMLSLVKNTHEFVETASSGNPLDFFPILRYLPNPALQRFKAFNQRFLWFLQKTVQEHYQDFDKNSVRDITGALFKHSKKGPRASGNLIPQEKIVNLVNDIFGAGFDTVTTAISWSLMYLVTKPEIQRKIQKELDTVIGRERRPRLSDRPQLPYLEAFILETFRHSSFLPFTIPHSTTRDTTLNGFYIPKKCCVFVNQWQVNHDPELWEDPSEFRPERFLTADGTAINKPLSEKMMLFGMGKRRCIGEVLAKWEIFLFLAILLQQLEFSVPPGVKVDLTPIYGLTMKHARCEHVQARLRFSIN

[20] = molecular target: Aurora kinase B (Homo sapiens, UniProt Q96GD4); assay: Inhibition of recombinant full-length human aurora B kinase expressed in baculovirus system at 10 uM using MBP as substrate incubated for 45 mins by ADP-glo kinase assay; details: probe MBP
Method in brief: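 Aurora B activity measured as ADP formation via coupled luciferase ADP-Glo luminescence; single-point at 10 μM, triplicate.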

Chain of CYP3A4 (P08684 whole entry): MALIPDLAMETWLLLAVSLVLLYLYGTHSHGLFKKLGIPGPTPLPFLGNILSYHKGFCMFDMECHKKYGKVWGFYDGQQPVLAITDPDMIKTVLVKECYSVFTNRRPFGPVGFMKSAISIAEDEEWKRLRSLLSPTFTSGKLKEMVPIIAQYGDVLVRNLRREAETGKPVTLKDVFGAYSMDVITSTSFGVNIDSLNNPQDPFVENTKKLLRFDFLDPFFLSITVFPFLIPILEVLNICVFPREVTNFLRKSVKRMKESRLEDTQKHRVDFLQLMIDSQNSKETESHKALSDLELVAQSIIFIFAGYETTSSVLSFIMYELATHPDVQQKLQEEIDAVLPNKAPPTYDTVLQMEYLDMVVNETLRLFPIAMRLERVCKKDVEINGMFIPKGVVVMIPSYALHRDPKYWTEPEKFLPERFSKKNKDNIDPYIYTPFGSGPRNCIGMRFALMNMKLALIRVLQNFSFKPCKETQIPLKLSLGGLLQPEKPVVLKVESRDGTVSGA
Chain of CYP2C9 (P11712 whole entry): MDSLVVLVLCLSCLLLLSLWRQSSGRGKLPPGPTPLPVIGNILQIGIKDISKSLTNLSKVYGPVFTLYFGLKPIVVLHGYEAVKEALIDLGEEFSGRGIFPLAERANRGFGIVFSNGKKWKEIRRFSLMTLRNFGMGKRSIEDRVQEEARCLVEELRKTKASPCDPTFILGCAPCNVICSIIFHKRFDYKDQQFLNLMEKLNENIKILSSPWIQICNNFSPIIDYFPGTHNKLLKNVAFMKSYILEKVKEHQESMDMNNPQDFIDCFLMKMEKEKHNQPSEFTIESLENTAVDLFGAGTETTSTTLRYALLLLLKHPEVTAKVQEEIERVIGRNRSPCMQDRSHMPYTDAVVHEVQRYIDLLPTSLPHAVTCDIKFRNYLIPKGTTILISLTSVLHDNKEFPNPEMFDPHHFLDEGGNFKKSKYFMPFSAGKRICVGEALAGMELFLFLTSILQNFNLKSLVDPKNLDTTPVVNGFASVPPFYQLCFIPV
Chain of CYP2C19 (P33261 whole entry): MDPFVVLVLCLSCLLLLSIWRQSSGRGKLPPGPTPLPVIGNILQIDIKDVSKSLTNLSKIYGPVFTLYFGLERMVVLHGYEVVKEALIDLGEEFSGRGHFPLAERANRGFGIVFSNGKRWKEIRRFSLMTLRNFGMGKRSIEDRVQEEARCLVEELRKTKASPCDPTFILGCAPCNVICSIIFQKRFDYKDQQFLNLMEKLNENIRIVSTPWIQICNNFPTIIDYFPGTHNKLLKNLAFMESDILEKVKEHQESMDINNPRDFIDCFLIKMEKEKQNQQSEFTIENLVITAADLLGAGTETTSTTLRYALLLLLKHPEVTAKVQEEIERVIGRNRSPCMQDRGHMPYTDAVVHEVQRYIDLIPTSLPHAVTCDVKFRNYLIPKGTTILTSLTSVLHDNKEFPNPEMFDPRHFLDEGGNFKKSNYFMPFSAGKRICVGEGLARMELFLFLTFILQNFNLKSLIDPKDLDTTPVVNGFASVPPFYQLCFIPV
Chain of CYP2D6 (P10635 whole entry): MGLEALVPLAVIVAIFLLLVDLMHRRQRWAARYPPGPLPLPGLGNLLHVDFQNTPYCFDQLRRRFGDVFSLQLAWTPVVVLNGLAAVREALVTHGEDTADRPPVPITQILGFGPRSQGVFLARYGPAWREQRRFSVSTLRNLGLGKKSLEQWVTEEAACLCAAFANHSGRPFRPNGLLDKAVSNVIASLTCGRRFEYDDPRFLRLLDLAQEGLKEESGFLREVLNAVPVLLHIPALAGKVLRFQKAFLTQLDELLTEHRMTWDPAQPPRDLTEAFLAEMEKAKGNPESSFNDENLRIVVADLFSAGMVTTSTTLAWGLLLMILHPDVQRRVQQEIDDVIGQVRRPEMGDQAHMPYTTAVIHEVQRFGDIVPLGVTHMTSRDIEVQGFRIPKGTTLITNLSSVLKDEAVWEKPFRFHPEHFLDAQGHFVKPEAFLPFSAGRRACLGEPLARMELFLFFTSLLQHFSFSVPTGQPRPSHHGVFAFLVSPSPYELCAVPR
Chain of Aurora kinase B (Q96GD4 whole entry): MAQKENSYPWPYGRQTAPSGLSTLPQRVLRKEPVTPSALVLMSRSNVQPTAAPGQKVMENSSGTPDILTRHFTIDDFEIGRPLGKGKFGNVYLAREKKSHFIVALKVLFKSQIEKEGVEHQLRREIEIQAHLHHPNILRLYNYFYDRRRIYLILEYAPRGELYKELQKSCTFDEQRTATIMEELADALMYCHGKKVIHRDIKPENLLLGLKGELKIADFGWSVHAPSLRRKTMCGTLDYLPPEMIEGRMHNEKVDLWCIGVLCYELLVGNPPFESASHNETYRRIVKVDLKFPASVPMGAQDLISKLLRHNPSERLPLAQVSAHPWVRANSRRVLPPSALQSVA
Chain of hERG (KCNH2) (Q12809 whole entry): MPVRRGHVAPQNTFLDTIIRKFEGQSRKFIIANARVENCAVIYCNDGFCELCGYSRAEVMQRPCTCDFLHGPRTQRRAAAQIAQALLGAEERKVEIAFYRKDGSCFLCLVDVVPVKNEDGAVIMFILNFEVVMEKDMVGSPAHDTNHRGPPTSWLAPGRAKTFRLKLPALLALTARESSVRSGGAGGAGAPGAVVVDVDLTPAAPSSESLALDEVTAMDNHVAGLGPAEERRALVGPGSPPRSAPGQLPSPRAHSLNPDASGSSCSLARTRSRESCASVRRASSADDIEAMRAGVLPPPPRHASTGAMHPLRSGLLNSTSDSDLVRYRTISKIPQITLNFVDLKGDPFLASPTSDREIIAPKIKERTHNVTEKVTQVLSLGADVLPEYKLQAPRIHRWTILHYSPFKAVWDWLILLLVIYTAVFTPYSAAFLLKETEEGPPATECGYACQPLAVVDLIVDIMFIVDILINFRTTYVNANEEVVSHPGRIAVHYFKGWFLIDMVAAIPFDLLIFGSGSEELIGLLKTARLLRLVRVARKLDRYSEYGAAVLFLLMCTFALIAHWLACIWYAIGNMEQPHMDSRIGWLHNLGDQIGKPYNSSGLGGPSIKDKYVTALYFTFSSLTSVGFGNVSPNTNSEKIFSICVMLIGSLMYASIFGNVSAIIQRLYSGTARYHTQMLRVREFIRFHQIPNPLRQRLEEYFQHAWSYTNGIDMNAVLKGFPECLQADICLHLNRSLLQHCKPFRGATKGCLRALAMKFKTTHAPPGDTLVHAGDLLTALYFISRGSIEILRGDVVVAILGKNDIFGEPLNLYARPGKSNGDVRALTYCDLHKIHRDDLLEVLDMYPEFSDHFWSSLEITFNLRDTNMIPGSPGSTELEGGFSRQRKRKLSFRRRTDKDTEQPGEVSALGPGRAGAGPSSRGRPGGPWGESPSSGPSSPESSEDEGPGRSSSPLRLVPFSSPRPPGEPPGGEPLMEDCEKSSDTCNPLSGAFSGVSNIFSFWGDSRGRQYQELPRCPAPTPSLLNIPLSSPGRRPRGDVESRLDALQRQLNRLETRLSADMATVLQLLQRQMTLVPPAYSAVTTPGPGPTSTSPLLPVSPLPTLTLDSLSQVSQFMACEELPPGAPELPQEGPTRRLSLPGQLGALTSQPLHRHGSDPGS

inhibition at 0.5 h, 10 µM [4] [%]	inhibition [6] [%]	inhibition [9] [%]	inhibition at 0.5 h, 10 µM [11] [%]	inhibition at 0.5 h, 10 µM [12] [%]	inhibition at 0.5 h, 10 µM [18] [%]	inhibition at 0.5 h, 10 µM [19] [%]	inhibition at 0.75 h, 10 µM [20] [%]	SMILES	inhibition of growth at 50 µM [1] [%]	cytotoxicity at 6 h, 10 µM [2] [%]	inhibition of growth at 50 µM [3] [%]	viability at 72 h, 100 µM [5] [%]	viability at 72 h, 50 µM [7] [%]	Activity [8] [%]	inhibition at 2 h, 10 µM [10] [%]	Activity [13] [%]	cell growth (% of control) at 48 h, 10 µM [15] [%]	PF [16]	cell growth (% of control) at 48 h, 10 µM [17] [%]	inhibition of growth at 50 µM [14] [%]	also measured
-6.01	7.53	2.13	-21	-30.2	-28.1	15.1	-17.7	COc1cc(/C=N/NC(N)=S)cc(OC)c1OC	0.21	4.79	7.19	40.2	65.5	51.67	-1.36	2.67	111	1.92	140	–	growth inhibition (GI) [14]: inactive
3.06	3.6	7.43	-6.6	-13.1	-39.5	-1.56	-10.5	NC(=S)N/N=C/c1ccc(N)cc1	–	-7.54	38.6	74.4	125	73.67	3.02	4.33	121	2.58	125	–	growth inhibition (GI) [1]: inactive; growth inhibition (GI) [14]: inactive
14.6	4.9	3.09	22.1	5.98	-17.1	100	-4.29	NC(=S)N/N=C/c1csc2ccccc12	3.57	12.6	24.4	44.9	152	52.33	-5.27	21	95.3	1.16	101	24.3	–
45.3	0.33	0.16	76.9	69.7	48.4	101	-3.81	NC(=S)N/N=C/c1cccc(-c2ccc3c(c2)OCO3)c1	61.8	15.7	46.9	2.61	81.5	96.33	9.13	38.67	91.9	1.53	111	71.3	–
14.7	3.5	9.25	20.6	5.26	-27.2	83.9	-4.25	NC(=S)N/N=C/c1cccc(-c2ccccc2)c1	0.9	4.4	35.8	45.2	112	93.5	5.99	28.5	111	1.77	110	20.2	–
-9.01	7.77	26.2	-24.5	-4.7	-63.9	-0.75	-0.05	C/C(=N\NC(N)=S)c1ccc(O)cc1	–	5.9	23.9	72.2	90.2	87.83	3.53	14.83	101	2.25	126	37	growth inhibition (GI) [1]: inactive
-19.7	4.38	1.7	-54.5	-27.9	-35.1	-13.2	-7.51	NC(=S)N/N=C/C(O)C(O)C(O)CO (stereo not given)	–	-1.92	–	67.6	146	16.17	-11.1	0.5	95.7	0.65	129	–	growth inhibition (GI) [1]: inactive; growth inhibition (GI) [3]: inactive; growth inhibition (GI) [14]: inactive
